In ChEMBL document CHEMBL4382201 (J Med Chem, 2018):
In brackets after ≈: the same amount, converted by molar mass. Activity calls are given as the source filed them. The rule behind the calls is not given here.

Columns and labels:
[1] = Drug level in DMSO-d6/PBS buffer treated with (3-(((2-Amino-3-methoxy-3-oxopropyl)thio)methyl)-4-(bis(2-chloroethyl)amino)phenyl)boronic Acid assessed as compound formation after 10 days in presence of GSH by IT-TOF mass analysis; type: physicochemical; conditions: 240 h
[2] = Drug level in DMSO-d6/PBS buffer treated with N,N-bis(2-chloroethyl)-4-(4,4,5,5-tetramethyl-1,3,2-dioxaborolan-2-yl)aniline assessed as compound formation after 10 days in presence of GSH by IT-TOF mass analysis; type: physicochemical; conditions: 240 h
MDA-MB-468 [3] = assay: Growth inhibition of human MDA-MB-468 cells after 48 hrs by […]; type: functional, cell-based; conditions: MDA-MB-468, 48 h
[4] = Drug metabolism in PBS buffer assessed as 4-(bis(2-chloroethyl)amino)phenylboronic acid formation at pH 6 to 7 after 48 hrs
[5] = Drug metabolism in DMSO-d6/PBS buffer assessed as 2-((2-chloroethyl)(4-(4,4,5,5-tetramethyl-1,3,2-dioxaborolan-2-yl)phenyl)amino)ethanol formation after 10 days in presence of GSH by IT-TOF mass analysis
MDA-MB-468 [6] = assay: Growth inhibition of human MDA-MB-468 cells after 48 hrs by SRB assay; type: functional; conditions: MDA-MB-468, 48 h
In short: (§1)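 NCI-60 five-dose screen at 100 µM, 10 µM, 1 µM, 100 nM and 10 nM. Incubation 48 h at 37 °C, 5% CO2, 100% humidity. Growth was expressed relative to the no-drug control and to the time-zero cell number, and GI50 was derived from these values.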

[7] = Drug metabolism in DMSO-d6/PBS buffer assessed as 4-(bis(2-chloroethyl)amino)phenylboronic acid formation after 10 days in presence of GSH by IT-TOF mass analysis
dsDNA [8] = assay: Induction of DNA-interstanded-cross-link formation in [32P]-labeled 49-mer duplex DNA (unknown origin) at 1 mM in absence of H2O2 after 16 hrs by PAGE relative to control; type: functional
In short: (§2)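 A 32P-labelled 49-mer, annealed with 1.5 equiv complement (65 °C for 3 min in 10 mM potassium phosphate pH 7, 100 mM NaCl, then slow cooling), was used at 1.0 µM before final dilution. Duplex was mixed with compound (final 1 mM), NaCl and potassium phosphate pH 8, with or without H2O2. Incubation 16 h at room temperature, formamide quench, then 20% denaturing PAGE.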

[9] = Solubility of the compound in PBS buffer at 10 mM at pH 7.4 by UV-based analysis; type: physicochemical
In short: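 Compound (10 mM DMSO stock) was diluted into pH 7.4 buffer (ethanolamine/KH2PO4/potassium acetate/KCl) to a final 5% DMSO. After sonication and 18 h agitation the mixture was filtered and scanned by UV at 230-800 nm. Solubility was calculated from calibration plots made in 20% acetonitrile buffer, in quadruplicate, with solubility standards on each plate.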

dsDNA [10] = assay: Induction of DNA-interstanded-cross-link formation in [32P]-labeled 49-mer duplex DNA (unknown origin) at 1 mM in presence of H2O2 after 16 hrs by PAGE relative to control; type: functional; in short: as §2
SR = assay: Growth inhibition of human SR cells after 48 hrs by SRB assay; type: functional; in short: as §1
[11] = Drug level in DMSO-d6/PBS buffer treated with 4-(bis(2-chloroethyl)amino)phenylboronic acid assessed as compound formation after 10 days in presence of GSH by IT-TOF mass analysis; type: physicochemical; conditions: 240 h
K562 = assay: Growth inhibition of human K562 cells after 48 hrs by SRB assay; type: functional; conditions: K562, 48 h; in short: as §1
SK-OV-3 = assay: Growth inhibition of human SKOV3 cells after 48 hrs by SRB assay; type: functional; conditions: SK-OV-3, 48 h; in short: as §1
HOP-92 = assay: Growth inhibition of human HOP92 cells after 48 hrs by SRB assay; type: functional; conditions: HOP-92, 48 h; in short: as §1
HT-29 = assay: Growth inhibition of human HT-29 cells after 48 hrs by SRB assay; type: functional; conditions: HT-29, 48 h; in short: as §1
MCF7 = assay: Growth inhibition of human MCF7 cells after 48 hrs by SRB assay; type: functional; conditions: MCF7, 48 h; in short: as §1
RPMI-8226 = assay: Growth inhibition of human RPMI8226 cells after 48 hrs by SRB assay; type: functional; conditions: RPMI-8226, 48 h; in short: as §1
CCRF-CEM = assay: Growth inhibition of human CCRF-CEM cells after 48 hrs by SRB assay; type: functional; in short: as §1
IGROV-1 = assay: Growth inhibition of human IGROV1 cells after 48 hrs by SRB assay; type: functional; conditions: IGROV-1, 48 h; in short: as §1
SNB-75 = assay: Growth inhibition of human SNB75 cells after 48 hrs by SRB assay; type: functional; conditions: SNB-75, 48 h; in short: as §1
Malme-3M = assay: Growth inhibition of human MALME-3M cells after 48 hrs by SRB assay; type: functional; in short: as §1
MOLT-4 = assay: Growth inhibition of human MOLT4 cells after 48 hrs by SRB assay; type: functional; conditions: MOLT-4, 48 h; in short: as §1
[12] = test system: Panel NCI-60 (60 carcinoma cell lines); assay: Growth inhibition of human NCI60 cells at 10 uM after 48 hrs by SRB assay relative to control; type: functional, cell-based
In short: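 NCI-60 one-dose screen: cells exposed to 10 µM for 48 h at 37 °C, 5% CO2, 100% humidity. Percent growth is given relative to the no-drug control and the time-zero cell count.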

COC(=O)C1CSCc2cc(B(O)O)ccc2N(CCCl)CCN1 (stereo not drawn)
Drug uptake [1]: Active

CC1(C)OB(c2ccc(N(CCO)CCCl)cc2)OC1(C)C
Drug uptake [2]: Active

CC1(C)OB(c2ccc(N(CCCl)CCCl)cc2)OC1(C)C
IC50 (MDA-MB-468 [3]): 24.6 µM | Drug metabolism [4]: Metabolite detected | Drug metabolism [5]: Metabolite detected | GI50 (MDA-MB-468 [6]): 1.6 µM | Drug metabolism [7]: Metabolite detected | Activity (dsDNA [8]): 1.5 to 15% | solubility [9]: 167 µM (≈ 57.5 µg/mL) | Activity (dsDNA [10]): < 65% | GI50 (SR): 0.63 µM

OCCN(CCCl)c1ccc(B(O)O)cc1
Drug uptake [11]: Active

Cc1cc(N(CCCl)CCCl)ccc1B1OC(C)(C)C(C)(C)O1
GI50 (K562): 5.48 µM | IC50 (MDA-MB-468 [3]): 48.3 µM | GI50 (SK-OV-3): 4.62 µM | GI50 (MDA-MB-468 [6]): 7.88 µM | GI50 (HOP-92): 13.3 µM | Activity (dsDNA [8]): 1.5 to 15% | GI50 (HT-29): 14.7 µM | GI50 (MCF7): 3.86 µM | GI50 (RPMI-8226): 12 µM | GI50 (CCRF-CEM): 2.9 µM | solubility [9]: 24 µM (≈ 8.59 µg/mL) | GI50 (IGROV-1): 16.1 µM | GI50 (SNB-75): 10.1 µM | Activity (dsDNA [10]): < 65% | GI50 (Malme-3M): 13.6 µM | GI50 (SR): 0.49 µM | GI50 (MOLT-4): 2.6 µM

N[C@@H](Cc1ccc(N(CCCl)CCCl)cc1)C(=O)O [MELPHALAN]
IC50 (MDA-MB-468 [3]): 48.7 µM | Activity (dsDNA [8]): 4.9%

CC1(C)OB(c2ccc(N(CCCl)CCCl)c([N+](=O)[O-])c2)OC1(C)C
IC50 (MDA-MB-468 [3]): 92.8 µM | growth inhibition (GI) [12]: inactive | Activity (dsDNA [8]): 1.5 to 15% | solubility [9]: 380 µM (≈ 148 µg/mL) | Activity (dsDNA [10]): < 9%

O=C(O)CCCc1ccc(N(CCCl)CCCl)cc1 [CHLORAMBUCIL]
IC50 (MDA-MB-468 [3]): 34.4 µM | Activity (dsDNA [8]): 5.7%
